In ChEMBL document CHEMBL4513216, “Probing the Open Global Health Chemical Diversity Library for Multistage-Active Starting Points for Next-Generation Antimalarials” (ACS Infect Dis, 2020) one finds cytotoxicity data, which are given here for 38 molecules.

Molecules are shown by their SMILES.

A short description of the series: Toxicity liver stage against HepG2, at 10uM. The arrangement: test concentration 10 uM, cell line HepG2-A16-CD81EGFP. In kind it is cell-based. To be noted: human, HepG2-A16-CD81EGFP cells; read-out: INHIBITION
The essentials: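 Uninfected HepG2-A16-CD81EGFP cells, 3 × 10^3 per well, 1536-well, plated on prespotted compound at 10 μM final, parasite-free screening media added to match infected plates; puromycin 10 μM positive, DMSO 0.5% negative; run in parallel with 48 h PbLuc assay at 37 °C, 5% CO2; viability by CellTiter-Glo luminescence, normalized to controls.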
In the case of `COC(=O)[C@@H](NC(=O)Nc1ccc(C(C)=O)cc1)C(C)C`, the cytotoxicity at 10 µM amounted to 10.1%.

With `COCCn1cc(CCC(=O)Nc2c(C)nn(C)c2C)c2ccccc21`, the cytotoxicity at 10 µM is -177%.

Consider `Cc1nc(N2CCOCC2)nc2c1CCN(C(=O)N1CCCC1)CC2`, for which the cytotoxicity at 10 µM was 0.64%.

With `CS(=O)(=O)N1C[C@@H]2COC[C@@H](CC(=O)N3CCCO3)[C@@H]2C1`, the cytotoxicity at 10 µM turned out to be 11.1%.

For the molecule `CN(C)C(=O)COCc1ncn2c1CN(c1ncc(F)cn1)CCC2`, the cytotoxicity at 10 µM stood at 6.01%.

With `CC(C)C(=O)N1CCCC12CCCN(C(=O)c1ccno1)C2` (stereo not drawn), the cytotoxicity at 10 µM is 5.35%.

Turning to `Cc1nnc([C@@H]2CCO[C@@H]3CCN(C(=O)Cc4ccccn4)C[C@@H]32)o1`, the cytotoxicity at 10 µM was found to be 10.1%.

With `Cn1cc(CN2CCO[C@H]3CN(Cc4ccco4)C[C@H]32)cn1`, the cytotoxicity at 10 µM is -140%.

For `c1cncc(COCC2CN(Cc3ccncc3)Cc3ccnn3C2)c1` (stereo not drawn), the cytotoxicity at 10 µM is -135%.

For the molecule `O=c1[nH]nc2c(S(=O)(=O)N3CCN(c4ccc(F)cc4)CC3)cccn12`, the cytotoxicity at 10 µM is 11.8%.

For the molecule `O=C(COc1cc(Cl)cc(Cl)c1)NCc1nncn1C1CC1`, the cytotoxicity at 10 µM is -11.5%.

As for `CCCc1nc(CN(CCO)Cc2cc(Br)ccc2F)no1`, the cytotoxicity at 10 µM is -5.1%.

Turning to `CN(CCO)Cc1cc(=O)n2cc(Br)ccc2n1`, the cytotoxicity at 10 µM was -6.69%.

`CCSCc1ccnc(NC(=O)C2CCOC2)c1` (stereo not drawn): the cytotoxicity at 10 µM is 0.841%.

Turning to `O=C(Nc1ccc(-n2ccc(C(=O)O)n2)cc1)c1ccccc1`, the cytotoxicity at 10 µM was -139%.

Regarding `CCOc1cccc(CNc2cnn(CC(C)C)c2CC)c1`, the cytotoxicity at 10 µM was 2.93%.

As for `COC(=O)CCNC(=O)c1c[nH]cc1-c1cccc(OC)c1`, the cytotoxicity at 10 µM was 4.89%.

In the case of `CC(C)COC(=O)N1CCCN(Cc2nnc(C(C)(C)C)o2)CC1`, the cytotoxicity at 10 µM was found to be 11.1%.

Regarding `O=C(NCCOc1ncc(Cl)cc1Cl)c1ccncc1`, the cytotoxicity at 10 µM turned out to be 7.18%.

As for `CCOc1ccc(CN(CCOC)C(=O)c2ccncc2Cl)cc1`, the cytotoxicity at 10 µM amounted to 5.82%.

As for `Cc1c(C(=O)NCC2CCN(Cc3ccco3)C2)[nH]c2ccccc12` (stereo not drawn), the cytotoxicity at 10 µM turned out to be 6.32%.

With `Cc1sc2nc(CCN)nc(N3CCC(N4CCCC4)CC3)c2c1C`, the cytotoxicity at 10 µM was -51.6%.

As for `CC(C)N1CC2(CCC1=O)CCN(C(=O)c1cccc(F)c1F)CC2`, the cytotoxicity at 10 µM is -18.5%.

On to `CCNC(=O)N(C)C(c1cccc(F)c1)c1ccccn1` (stereo not drawn), for which the cytotoxicity at 10 µM is -11.6%.

For the molecule `COc1ccc(C(=O)N2CCCCC2c2nc(C)cs2)nn1` (stereo not drawn), the cytotoxicity at 10 µM is -6.77%.

`Cc1nccn1CC1CCCN1S(=O)(=O)Cc1ccccc1` (stereo not drawn): the cytotoxicity at 10 µM was -18%.

With `CC(O)CN1CCN(C(=O)c2ccc(N(C)C)nc2)CC1` (stereo not drawn), the cytotoxicity at 10 µM is -9.78%.

For the molecule `N#Cc1ccccc1OCCN1CCn2c(nnc2C2CC2)C1`, the cytotoxicity at 10 µM was found to be 2.94%.

`O=C(Cc1csc(-c2nnc[nH]2)n1)N1CCCC1Cn1cccn1` (stereo not drawn): the cytotoxicity at 10 µM was -2.48%.

In the case of `CCCc1nc(CN2CCCC(Cn3cncn3)C2)no1` (stereo not drawn), the cytotoxicity at 10 µM is -4.02%.

Regarding `Cc1cnn(CC2CCCN2C(=O)c2ccc3[nH]nnc3c2)c1` (stereo not drawn), the cytotoxicity at 10 µM amounted to 1.03%.

Regarding `Cc1nc(C)n(CC2CCCN(CCNC(=O)OC(C)(C)C)C2)n1` (stereo not drawn), the cytotoxicity at 10 µM was 1.08%.

Turning to `NCc1ccccc1Sc1ccc(O)cc1`, the cytotoxicity at 10 µM was found to be 1.31%.

On to `Cc1ccc(CN2CCC3(CC2)C(=O)N(CC(C)C)CCN3C)o1`, for which the cytotoxicity at 10 µM is -0.508%.

Regarding `Cc1cnc(N2CC[C@H]3[C@H](C[C@@H](CN(C)C)N3C)C2)nc1`, the cytotoxicity at 10 µM was determined as 5.71%.

On to `CN(C)CCNC(=O)[C@H]1C[C@H]2CN(c3ncccn3)C[C@H]2N1C`, for which the cytotoxicity at 10 µM turned out to be 9.52%.

Regarding `Cc1cc(C(=O)N2CC[C@H]3[C@H](C[C@@H](CN4CCCC4)N3C)C2)c(C)o1`, the cytotoxicity at 10 µM was 9.97%.

Turning to `Cc1ccc(-c2cc(C3=NC(=CN4CCN(C)CC4)NO3)[nH]n2)s1`, the cytotoxicity at 10 µM is -9.45%.
